Experimental data taken from PubChem BioAssay AID652250 (Vanderbilt Specialized Chemistry Center, 2013).
Activity calls are given as the source filed them.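 The calls were made as follows: active = compounds leaving under half of the peptide-driven platelet calcium rise; inactive = the rest.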

Biological target: Proteinase-activated receptor 4 (Homo sapiens) (UniProt Q96RI0)
Test: inhibition of PAR4-AP calcium signal – cell-based, single concentration, washed platelets, Fluo4 calcium (AID 652250)
Conditions: PAR4-AP calcium Fluo4 fluorescence; for % of max PAR4-AP calcium response: at 10 µM, hits give low values
How it was run: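 Assay system: Fluo4-AM-loaded washed human platelets / Quantity: 10^8 platelets/mL / Detection: fluorescence at 480/540 nm, 1 s intervals / Also added: 80 µM PAR4-AP / Benchmarks: PAR4-AP-stimulated DMSO control (100%) / Replicates: triplicate wells / Read-out: peak minus basal RFU as % of per-donor DMSO control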

Sequence of Proteinase-activated receptor 4 (Homo sapiens) (Q96RI0 whole entry, looked up): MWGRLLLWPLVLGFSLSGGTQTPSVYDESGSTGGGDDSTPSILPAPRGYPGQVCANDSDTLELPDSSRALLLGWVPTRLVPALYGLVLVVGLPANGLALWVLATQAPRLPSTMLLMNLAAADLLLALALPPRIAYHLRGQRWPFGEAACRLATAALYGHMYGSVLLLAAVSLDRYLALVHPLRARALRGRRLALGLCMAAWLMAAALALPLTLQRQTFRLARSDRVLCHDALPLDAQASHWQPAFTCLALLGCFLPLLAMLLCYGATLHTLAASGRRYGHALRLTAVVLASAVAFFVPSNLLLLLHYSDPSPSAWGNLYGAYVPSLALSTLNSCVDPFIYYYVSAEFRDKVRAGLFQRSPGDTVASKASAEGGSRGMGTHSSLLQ

| Compound | IC50 | % of max PAR4-AP calcium response |
| --- | --- | --- |
| COc1cccc(Cn2cc(-c3ccc(OC)nc3)c3ccccc32)c1 | 14.6 µM |  |
| COc1cc(NS(=O)(=O)c2ccc(NC(=O)c3ccc4c(c3)c(C)c(C)n4C)cc2)ncn1 |  | inactive |
| Cc1nn(-c2ccccc2)c2[nH]c(C(F)(F)F)cc(=O)c12 |  | inactive |
| O=C(Cn1cc(CO)c2ccccc21)Nc1ccccc1 |  | inactive |
| O=C(N/N=C/c1cccc2cccnc12)c1ccn(Cc2ccc(Cl)cc2)n1 |  | inactive |
| CC1CCCCN1C(=O)Cn1cc(C(=O)C(F)(F)F)c2ccccc21 (stereo unspecified) |  | inactive |
| O=C(CN1CCOCC1)n1c2c(c3ccccc31)CCCC2 |  | inactive |
| FC(F)(F)c1cccc(-n2cc(-c3ccccc3)c3c(NC4CCCC4)ncnc32)c1 |  | inactive |
| COc1ccc2c(c1)c(C(=O)OCCN(C)C)c(C)n2C |  | 37.4% |
| COc1ccc(C)cc1NC(=O)Cc1cn(C)c2ccccc12 |  | inactive |
| CCCOc1ccc(-c2cn(Cc3ccccc3)c3ccccc23)cc1 |  | inactive |
| OC(CNCc1ccccc1)Cn1c2c(c3ccccc31)CCCC2 (stereo unspecified) |  | inactive |
| Cn1cc(CC(=O)NCCN2CCOCC2)c2ccccc21 |  | inactive |
| Cc1cc(O)cc(O)c1C(=O)Cc1cnn(-c2ccccc2)c1 |  | inactive |
| O=C(c1cn(CCOc2ccccc2F)c2ccccc12)C(F)(F)F |  | inactive |
| O=C(Cn1cc(C(=O)C(F)(F)F)c2cc(Br)ccc21)N1CCCCC1 |  | inactive |
| Fc1ccc(Cn2cc(C(=S)N3CCCC3)c3ccccc32)cc1 |  | inactive |
| COc1ccc(-n2nc(C(=O)Nc3cccc(C)n3)c3c4ccccc4n(C)c3c2=O)cc1Cl |  | inactive |
| O=C(Nc1cccc(Br)c1)c1ccn(C(=O)Nc2ccc(Cl)cc2)n1 |  | inactive |
| Cc1cccc(NCC(O)Cn2c(C)c(C)c3ccccc32)c1C (stereo unspecified) |  | inactive |
| FC(F)(F)c1cccc(-n2cc(-c3ccccc3)c3c(NCCN4CCOCC4)ncnc32)c1 |  | inactive |
| Cc1ccc(-n2cc(-c3ccccc3)c3c(N4CCCC4)ncnc32)cc1 |  | inactive |
| O=C(c1cn(CCOc2ccc(Cl)cc2)c2ccc(Br)cc12)C(F)(F)F |  | inactive |

| Compound | IC50 | % of max PAR4-AP calcium response |
| --- | --- | --- |
| Oc1ccccc1-c1nc2c3c(-c4ccccc4)c(-c4ccccc4)n(Cc4ccco4)c3ncn2n1 |  | inactive |
| Cc1c(C)n(CC(O)CNc2ccccc2)c2ccccc12 (stereo unspecified) |  | inactive |
| Fc1ccc(-c2cn(Cc3ccccc3)c3ccccc23)c(F)n1 |  | inactive |
| OCCc1cn(-c2ccccc2)c2ccccc12 |  | inactive |
| Cn1cc(-c2cn(Cc3ccccc3)c3ccccc23)cn1 |  | inactive |
| COc1ccc(C(C[N+](=O)[O-])c2c(-c3ccccc3)n(C)c3ccccc23)cc1 (stereo unspecified) |  | inactive |
| Fc1ccc(-c2cn(Cc3ccccc3)c3ccccc23)cn1 | 10 µM |  |
| COc1ccc(-c2cn(Cc3cccc(-c4ccsc4)c3)c3ccccc23)cn1 |  | inactive |
| NS(=O)(=O)c1ccc(CCNc2ncnc3c2c(-c2ccccc2)cn3-c2cccc(Cl)c2)cc1 |  | inactive |
| CCn1ccc(C(=O)Nc2ccc(Cl)cc2Cl)n1 |  | inactive |
| COc1ccc2c(c1)c(C(=O)CNc1nccs1)c(C)n2C |  | inactive |
| O=C(N/N=C/c1ccncc1)c1ccn(Cc2ccc(Cl)cc2Cl)n1 |  | inactive |
| O=C(Cn1cc(C(=S)N2CCOCC2)c2ccccc21)N1CCOCC1 |  | inactive |
| O=C(c1cn(Cc2ccc(F)cc2)c2ccccc12)C(F)(F)F |  | inactive |
| Cc1c(C)n(CC(O)CNCc2ccccc2)c2ccccc12 (stereo unspecified) |  | inactive |
| S=C(c1cn(CCOc2ccccc2)c2ccccc12)N1CCCC1 |  | inactive |
| Clc1ccccc1CNc1ncnc2c1c(-c1ccccc1)cn2-c1ccccc1 |  | inactive |
| COc1ncc(-c2cn(Cc3ccccc3)c3ccccc23)cn1 |  | inactive |
| Fc1cc(-c2cn(Cc3ccccc3)c3ccccc23)cc(F)n1 |  | inactive |
| Cc1nc(-c2cnn(-c3ccccc3)c2)c2cc(C)oc2n1 |  | inactive |
| c1ccc(Cn2cc(-c3cncnc3)c3ccccc32)cc1 |  | inactive |
| CSc1ccc(-c2cn(Cc3ccccc3)c3ccccc23)cn1 |  | inactive |
| CCCCN(C)c1ncnc2c1c(-c1ccccc1)cn2-c1cccc(C)c1 |  | inactive |
